Assay results taken from ChEMBL document CHEMBL4052614, “Novel 3',5'-diprenylated chalcones inhibited the proliferation of cancer cells in vitro by inducing cell apoptosis and arresting cell cycle phase” (Eur J Med Chem, 2017).
The source made the active and inactive calls. The calls are words filed in the database; no cut-off is given here.

Assays:
HEL [1] = assay: Cell cycle arrest in HEL cells assessed as increase in G1 phase accumulation at 5 umol/L after 48 hrs by propidium iodide staining based flow cytometry; assay type: functional; details: Homo sapiens
How it was run: (§1)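 Cells grown in DMEM with 10% FBS and penicillin/streptomycin at 37 °C, 5% CO2, and passaged at least 3 times after thawing. Treated 48 h at 5 µmol/L, DMSO-treated controls. Harvested by trypsin, PBS-washed, fixed in ice-cold ethanol, blocked 1 h at 4 °C in 5% BSA/PBS, RNase 1 µg/mL 30 min at 37 °C, PI 20 µg/mL final. Phase percentages read from PI histograms. Mean ± SD, three independent experiments.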

MDA-MB-231 [2] = assay: Cell cycle arrest in human MDA-MB-231 cells assessed as increase in G2 phase accumulation at 5 umol/L after 48 hrs by propidium iodide staining based flow cytometry; assay type: functional; how it was run: as §1
K562 [3] = assay: Potency index, ratio of compound effect to (E)-2-Hydroxy-4,4-dimethoxy-3,5-diprenylchalcone effect for growth inhibition of human K562 cells; assay type: functional
PC-3 [4] = assay: Cytotoxicity against human PC3 cells after 48 hrs by MTT assay; assay type: functional, cell-based
How it was run: (§2)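 Cells kept in DMEM/10% FBS at 37 °C, 5% CO2, seeded at 4×10^3–8×10^3 cells/well and left 24 h to adhere. Exposed 48 h to a range of concentrations. MTT (5 mg/mL solution) added for 4 h at 37 °C, formazan dissolved in DMSO, absorbance read at 490 nm. IC50 derived from concentration–inhibition relation. Doxorubicin as positive control.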

PC-3 [5] = assay: Induction of morphological changes in human PC3 cells assessed as increase in intracellular space at 5 umol/L after 48 hrs by inverted microscopic method; assay type: functional, cell-based
How it was run: (§3)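 PC3 cells were kept in DMEM with 10% FBS, penicillin and streptomycin at 37 °C under 5% CO2, and were passaged at least 3 times after thawing. Cells were seeded at 4 × 10^3 to 8 × 10^3 cells/well and left to adhere for 24 h. They were then exposed to 5 µmol/L compound for 48 h. Morphology was viewed by inverted microscope against DMSO-treated controls.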

MDA-MB-231 [6] = assay: Induction of apoptosis in human MDA-MB-231 cells assessed as spindle like formation at 5 umol/L after 48 hrs by inverted microscopic method; assay type: functional, cell-based
How it was run: (§4)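 Cells cultured in DMEM/10% FBS at 37 °C, 5% CO2. Exposed 48 h to 5 µmol/L compound alongside DMSO controls. Morphology (cell number, rounding, spacing, apoptotic bodies, spindle shape) observed under an inverted microscope with CCD camera.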

PC-3 [7] = assay: Growth inhibition of human PC3 cells at 5 umol/L after 48 hrs by MTT assay relative to control; assay type: functional; details: PC-3, 48 h, read-out: GI
How it was run: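 Cells kept in DMEM/10% FBS at 37 °C, 5% CO2, seeded at 4×10^3–8×10^3 cells/well, 24 h attachment, then 48 h with compound at 5 µmol/L. MTT (5 mg/mL solution) added for 4 h at 37 °C, formazan taken up in DMSO, A490 read. Percent inhibition as mean ± SD of three independent experiments. Doxorubicin as positive control.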

K562 [8] = assay: Induction of morphological changes in human K562 cells assessed as increase in intracellular space at 5 umol/L after 48 hrs by inverted microscopic method; assay type: functional, cell-based; how it was run: as §4
K562 [9] = assay: Induction of apoptosis in human K562 cells assessed as necrotic cells at 5 umol/L after 48 hrs by annexin V-FITC/propidium iodide staining based flow cytometry (reference value: 1.2%); assay type: functional
K562 [10] = assay: Induction of apoptosis in human K562 cells assessed as early apoptotic cells at 5 umol/L after 48 hrs by annexin V-FITC/propidium iodide staining based flow cytometry (reference value: 4%); assay type: functional
MDA-MB-231 [11] = assay: Potency index, ratio of compound effect to (E)-2-Hydroxy-4,4-dimethoxy-3,5-diprenylchalcone effect for growth inhibition of human MDA-MB-231 cells; assay type: functional
PC-3 [12] = assay: Induction of apoptosis in human PC3 cells assessed as necrotic cells at 5 umol/L after 48 hrs by annexin V-FITC/propidium iodide staining based flow cytometry (reference value: 4.6%); assay type: functional
MDA-MB-231 [13] = assay: Induction of apoptosis in human MDA-MB-231 cells assessed as late apoptotic cells at 5 umol/L after 48 hrs by annexin V-FITC/propidium iodide staining based flow cytometry (reference value: 2.2%); assay type: functional
PC-3 [14] = assay: Potency index, ratio of compound effect to (E)-2-Hydroxy-4,4-dimethoxy-3,5-diprenylchalcone effect for growth inhibition of human PC3 cells; assay type: functional
PC-3 [15] = assay: Induction of morphological changes in human PC3 cells assessed as increase in formation of apoptotic bodies at 5 umol/L after 48 hrs by inverted microscopic method; assay type: functional, cell-based; how it was run: as §3
MDA-MB-231 [16] = assay: Induction of apoptosis in human MDA-MB-231 cells assessed as viable cells at 5 umol/L after 48 hrs by annexin V-FITC/propidium iodide staining based flow cytometry (reference value: 91.3%); assay type: functional; details: MDA-MB-231, 48 h, read-out: Activity
K562 [17] = assay: Induction of morphological changes in human K562 cells assessed as increase in cell rounding at 5 umol/L after 48 hrs by inverted microscopic method; assay type: functional, cell-based; how it was run: as §4
K562 [18] = assay: Cell cycle arrest in human K562 cells assessed as decrease in G1 phase accumulation at 5 umol/L after 48 hrs by propidium iodide staining based flow cytometry; assay type: functional; how it was run: as §1
PC-3 [19] = assay: Cell cycle arrest in human PC3 cells assessed as decrease in G2 phase accumulation at 5 umol/L after 48 hrs by propidium iodide staining based flow cytometric method; assay type: functional; how it was run: as §1
K562 [20] = assay: Induction of apoptosis in human K562 cells assessed as late apoptotic cells at 5 umol/L after 48 hrs by annexin V-FITC/propidium iodide staining based flow cytometry (reference value: 2.3%); assay type: functional
K562 [21] = assay: Cytotoxicity against human K562 cells after 48 hrs by MTT assay; assay type: functional, cell-based; how it was run: as §2
MDA-MB-231 [22] = assay: Induction of apoptosis in human MDA-MB-231 cells assessed as early apoptotic cells at 5 umol/L after 48 hrs by annexin V-FITC/propidium iodide staining based flow cytometry (reference value: 3%); assay type: functional
HEL [23] = assay: Induction of morphological changes in HEL cells assessed as formation of apoptotic bodies at 5 umol/L after 48 hrs by inverted fluorescence microscopic analysis; assay type: functional, cell-based; details: Homo sapiens; how it was run: as §4
K562 [24] = assay: Induction of morphological changes in human K562 cells assessed as increase in formation of apoptotic bodies at 5 umol/L after 48 hrs by inverted microscopic method; assay type: functional, cell-based; how it was run: as §4
HEL [25] = assay: Induction of apoptosis in HEL cells assessed as late apoptotic cells at 5 umol/L after 48 hrs by annexin V-FITC/propidium iodide staining based flow cytometry (reference value: 1.6 to 3.3%); assay type: functional, Homo sapiens
PC-3 [26] = assay: Induction of apoptosis in human PC3 cells assessed as viable cells at 5 umol/L after 48 hrs by annexin V-FITC/propidium iodide staining based flow cytometry (reference value: 86.7%); assay type: functional; details: PC-3, 48 h, read-out: Activity
MDA-MB-231 [27] = assay: Induction of apoptosis in human MDA-MB-231 cells assessed as necrotic cells at 5 umol/L after 48 hrs by annexin V-FITC/propidium iodide staining based flow cytometry (reference value: 3.4%); assay type: functional
HEL [28] = assay: Induction of apoptosis in HEL cells assessed as early apoptotic cells at 5 umol/L after 48 hrs by annexin V-FITC/propidium iodide staining based flow cytometry (reference value: 2.6 to 4.2%); assay type: functional, Homo sapiens

Question: Which results are given for `COc1c(CC=C(C)C)cc(C(=O)/C=C/c2cccnc2)c(O)c1CC=C(C)C`?
Answer: Activity (HEL [1]): Active; Activity (MDA-MB-231 [2]): Active; Ratio (K562 [3]): 3 - 4; Activity (PC-3 [4]): Dose-dependent effect; IC50 (PC-3 [4]; PC-3, 48 h): 2920 nM; Activity (PC-3 [5]): Active; Activity (MDA-MB-231 [6]): Active; inhibition of growth at 5 µM (PC-3 [7]): 90.4%; Activity (K562 [8]): Active; Activity (K562 [9]): 11.3%; Activity (K562 [10]): 10.1%; Ratio (MDA-MB-231 [11]): 3 - 4; Activity (PC-3 [12]): 10.6%; Activity (MDA-MB-231 [13]): 36.8%; Ratio (PC-3 [14]): 3 - 4; Activity (PC-3 [15]): Active; viability at 5 µM (MDA-MB-231 [16]): 35.2%; Activity (K562 [17]): Active; Activity (K562 [18]): Active; Activity (PC-3 [19]): Active; Activity (K562 [20]): 14.6%; Activity (K562 [21]): Dose-dependent effect; IC50 (K562 [21]; K562, 48 h): 2640 nM; Activity (MDA-MB-231 [22]): 13.8%; Activity (HEL [23]): inactive; Activity (K562 [24]): Active; Activity (HEL [25]): 7.1%; viability at 5 µM (PC-3 [26]): 44.9%; Activity (MDA-MB-231 [27]): 14.1%; Activity (HEL [28]): 5.6%
